Experimental data from ChEMBL document CHEMBL1142730, “Design of HIV-1 protease inhibitors active on multidrug-resistant virus” (J Med Chem, 2005).
Converted amounts (≈) assume the structure as drawn.

Assays:
[1] = Maximum plasma concentration value in wistar rat was determined at a dosage of 20 mg/kg; format: ADME, organism-based; parameters: dose 20 mg/kg
Procedure, shortened: (§1)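 Wistar rats, single-dose study at 20 mg/kg, compound formulated in PEG400. Plasma Cmax, Tmax, t1/2 and AUC determined.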

[2] = system: Human immunodeficiency virus 1; test: Protease inhibitory activity against HIV-1 r13034 mutant strain was determined; format: functional, organism-based
[3] = species: Rattus norvegicus; test: In vitro metabolic stability value after 30 min of incubation with liver microsomes of rat was determined; format: functional; conditions: Microsome
Procedure, shortened: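 Compound at 10 µM incubated at 37 °C with dog, human or rat liver microsomes. Residual parent compound quantified directly by LC-MS. Value is percent parent remaining after 30 min.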

[4] = system: Human immunodeficiency virus 1; test: Protease inhibitory activity against HIV-1 r13025 mutant strain was determined; format: functional, organism-based
[5] = system: Caco-2; test: In vitro increase in apparent permeability from apical to basolateral was determined in Caco-2 (human colon carcinoma) cells; format: functional, cell-based
Procedure, shortened: (§2)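 Caco-2 monolayer apparent permeability measured apical-to-basolateral and basolateral-to-apical; reported as Papp in cm/s (×10⁶).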

[6] = In vivo area under the concentration time curve value in wistar rat was determined at a dosage of 20 mg/kg; format: ADME, organism-based; parameters: dose 20 mg/kg; procedure, shortened: as §1
[7] = system: Human immunodeficiency virus 1; test: Protease inhibitory activity against HIV-1 GSS004421 mutant strain was determined; format: functional, organism-based
[8] = system: Human immunodeficiency virus 1; test: Protease inhibitory activity against wild type HIV-1 IIIB was determined; format: functional, organism-based
[9] = system: Human immunodeficiency virus 1; test: Toxicity value against wild type HIV-1 IIIB was determined; format: functional
Procedure, shortened: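 MT4 cells (150 000 cells/mL) mock-infected, run in parallel with HIV-infected cultures over an identical compound concentration range. Incubated 3 days at 37 °C, 5% CO₂. Reduced expression of the […] GFP reporter serves as the toxicity marker.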

[10] = system: Caco-2; test: In vitro increase in apparent permeability from basolateral to apical was determined in Caco-2 (human colon carcinoma) cells; format: functional, cell-based; procedure, shortened: as §2
[11] = In vivo half life value in wistar rat was determined at a dosage of 20 mg/kg; format: ADME, organism-based; parameters: dose 20 mg/kg; procedure, shortened: as §1
[12] = system: Human immunodeficiency virus 1; test: Protease inhibitory activity against HIV-1 r13363 mutant strain was determined; format: functional, organism-based
[13] = In vivo time to reach maximum plasma concentration value in wistar rat was determined at a dosage of 20 mg/kg; format: ADME, organism-based; parameters: dose 20 mg/kg; procedure, shortened: as §1
[14] = molecular target: T1, Human immunodeficiency virus type 1 protease (Human immunodeficiency virus 1, UniProt Q72874); test: (§3) Binding affinity against HIV-1 protease
[15] = In vivo time to reach maximum plasma concentration value in dog was determined at a dosage of 20 mg/kg; format: ADME, organism-based, Canis lupus familiaris; parameters: dose 20 mg/kg
Procedure, shortened: (§4)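 Oral dosing in dog at 20 mg/kg, coadministered with ritonavir. Compound given as a solution in PEG400 or in 40% w/v hydroxypropyl-β-cyclodextrin with 2% citric acid. Plasma Cmax, Tmax, t1/2 and AUC determined.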

[16] = Maximum plasma concentration value in dog was determined at a dosage of 20 mg/kg; format: ADME, organism-based, Canis lupus familiaris; parameters: dose 20 mg/kg; procedure, shortened: as §4
[17] = molecular target: T1, Human immunodeficiency virus type 1 protease; test: as §3; remark: listed apart in the source
Procedure, shortened: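 Isothermal titration calorimetry by displacement: the protease was pre-titrated with acetylpepstatin (300 µM) as the weaker binder, then the inhibitor (125 or 200 µM in the syringe) was injected to saturation into protease (9–21 µM). Buffer was 10 mM sodium acetate pH 5.0, 2% DMSO, 2 mM TCEP. Heats of dilution were subtracted, and each run was done at least twice.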

[18] = In vivo half life value in dog was determined at a dosage of 20 mg/kg; format: ADME, organism-based, Canis lupus familiaris; parameters: dose 20 mg/kg; procedure, shortened: as §4
[19] = In vivo area under the concentration time curve value in dog was determined at a dosage of 20 mg/kg; format: ADME, organism-based, Canis lupus familiaris; parameters: dose 20 mg/kg; procedure, shortened: as §4
[20] = In vitro solubility at was determined; pH=7; format: ADME
Procedure, shortened: (§5)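 Aqueous solubility measured at pH 5 and pH 7, expressed in […].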

[21] = In vitro solubility at was determined; pH=5; format: ADME; procedure, shortened: as §5

Row | SMILES | Cmax [1] [ng/mL] | pEC50 [2] | Metabolic stability [3] [%] | pEC50 [4] | Papp [5] [×10⁻⁶ cm/s] | AUC [6] [ng·h/mL] | pEC50 [7] | EC50 [8] [nM] | pCC50 [9] | Papp [10] [×10⁻⁶ cm/s] | pEC50 [12] | Tmax [13] [h] | also measured
1 | CC(C)CN(C[C@@H](O)[C@H](Cc1ccccc1)NC(=O)O[C@H]1CO[C@H]2OCC[C@H]21)S(=O)(=O)c1ccc2nc(N)oc2c1 | 260 | 8.19 | 90 | 8.21 | 3.8 | 448 | 8.06 | 11.7 | < 4.49 | 23.8 | 7.6 | 1 | half-life [11]: 1.6 h
2 | CC(C)CN(CC(O)C(Cc1ccccc1)NC(=O)OC1CCOC1)S(=O)(=O)c1ccc(N)cc1 (stereo not drawn) |  |  |  |  |  |  |  |  |  |  |  |  | Kd [14]: 0.4 nM
3 | CNc1nc2ccc(S(=O)(=O)N(CC(C)C)C[C@@H](O)[C@H](Cc3ccccc3)NC(=O)O[C@H]3CO[C@H]4OCC[C@H]43)cc2o1 | 927 | 8.61 | 70 | 8.13 | 17.6 | 1200 | 8.07 | 2 | < 4.49 | 24 | 7.5 | 1.4 | Tmax [15]: 2 h; Cmax [16]: 986 ng/mL; Kd [17]: 0.9 nM; half-life [18]: 0.9 h; AUC [19]: 2030 ng·h/mL; solubility [20]: < 10 µg/mL; solubility [21]: 10 µg/mL (≈ 16.6 µM)
